Compound activity deposited in PubChem BioAssay by Broad Institute.
T cruzi growth-1: T. cruzi proliferation inhibition; T. cruzi beta-gal in NIH3T3, GalScreen luminescence, 90 h; inhibition, % at 8.34 µM; hit rate 5.9% among 77,000;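 active means mean inhibition above about 93%, with at least 55% of replicates each passing it, limit read from the data, passing the limit was not always enough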
Pf Dd2 growth: P. falciparum Dd2 growth inhibition; hit rate 2.3% among 94,000; activity change, % at 10 µM; SYBR Green, 72 h; stronger effect = lower value; in the data active means activity change below about -80%
IDH1 R132H inh: inhibitors of human IDH1 R132H | AID 624101 | IDH1 R132H reductase, diaphorase/resazurin fluorescence, 60 min | hit rate 0.18% among 70,000 | inhibition, % at 10 µM | O75874; in the data active means inhibition above about 34%;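 further: 0% = DMSO and 100% = no enzyme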
KDM4C inh: blocks human GASC-1 (KDM4C) demethylase activity; Q9H3R0; GST-KDM4C 2-372, H3K9me3 peptide, LANCE TR-FRET; inhibition, % at 12.5 µM; hit rate 0.15% among 96,000;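 active means mean replicate inhibition above about 25%, with at least 55% of replicates also reaching it, limit read from the data, passing the limit was not always enough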
Target sequence (Q9H3R0 2-372 limits assumed): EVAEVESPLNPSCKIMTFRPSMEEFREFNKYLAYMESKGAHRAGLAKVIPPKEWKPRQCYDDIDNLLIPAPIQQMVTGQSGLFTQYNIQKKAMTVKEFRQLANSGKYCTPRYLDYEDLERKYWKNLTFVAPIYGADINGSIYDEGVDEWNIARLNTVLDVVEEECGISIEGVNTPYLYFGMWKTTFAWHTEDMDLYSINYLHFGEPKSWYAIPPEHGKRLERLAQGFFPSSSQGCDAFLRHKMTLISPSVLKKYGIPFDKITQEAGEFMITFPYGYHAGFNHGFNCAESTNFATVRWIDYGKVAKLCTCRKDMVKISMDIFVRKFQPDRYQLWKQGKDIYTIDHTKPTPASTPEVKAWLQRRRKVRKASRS
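System: N-terminal GST-fused human GASC-1 (KDM4C) fragment, residues 2-372; amount: enzyme final amount 10 nM; incubation: reaction 30 min RT, detection step 1 h RT; medium: HEPES buffer, pH 7.5, plus ascorbate; technique: LANCE TR-FRET, Eu antibody, ULight-streptavidin, EDTA, ex 340 nm, em 618/671 nm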
T cruzi growth-2: Trypanosoma cruzi proliferation inhibition; inhibition, % at 8.35 µM; hit rate 72% among 5,600; shares compounds with T cruzi growth-1; T. cruzi beta-gal in NIH3T3, GalScreen luminescence, 90 h; AID 651739;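 active means mean replicate inhibition above about 95% and at least 55% of replicates individually reaching it, limit read from the data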
T cruzi growth-3: blocks T. cruzi growth in NIH3T3 host cells. T. cruzi beta-gal in NIH3T3, GalScreen luminescence, 90 h. hit rate 21% among 5,600. AID 651740. shares compounds with T cruzi growth-1. inhibition, % at 2.09 µM;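 active means mean inhibition above about 95%, with at least 55% of replicates also reaching it, limit read from the data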;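 further: plate controls were neutral control median for no effect and positive control median for full effect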
NIH3T3 tox: cytotoxicity in mouse NIH/3T3 fibroblasts. shares compounds with T cruzi growth-1. NIH/3T3 viability, CellTiter-Glo ATP luminescence, 90 h. cytotoxicity (signal decrease), % at 8.35 µM. hit rate 14% among 5,600;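 active means mean signal decrease across replicates above about 35% based on untreated-well scatter, with enough replicates individually passing, limit read from the data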;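 further: 0% = median of neutral control wells and 100% = median of positive control wells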
3T3 cytotox 2: kills mouse NIH/3T3 fibroblasts; shares compounds with T cruzi growth-1; NIH/3T3 viability, CellTiter-Glo ATP luminescence, 90 h; inhibition, % at 24.9 µM; hit rate 56% among 5,600; AID 651744;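 active means mean loss of cell viability signal at or above a set limit, and enough replicates individually reaching it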;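 further: 0% = median of neutral control wells and 100% = median of positive control wells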
Active calls of the source: *; ? = inconclusive; / = not tested or not shown; ! = not active in a repeat. In the library only some 5.8% were active in any assay of this set; here they are far more common.

SMILES	T cruzi growth-1	Pf Dd2 growth	IDH1 R132H inh	KDM4C inh	T cruzi growth-2	T cruzi growth-3	NIH3T3 tox	3T3 cytotox 2
C[C@H](CO)N1C[C@H](C)[C@H](CN(C)C(=O)Nc2cccc(F)c2)Oc2ncc(C3=CCCCC3)cc2C1=O	-96	-7	-1	-1	/	/	/	/
C[C@H](O)C#Cc1cnc2c(c1)C(=O)N([C@@H](C)CO)C[C@H](C)[C@H](CN(C)C(=O)CN1CCOCC1)O2	/	28	/	-1	/	/	/	/
C/C=C/c1ccc2c(c1)[C@@H]1[C@@H](CCN1S(=O)(=O)c1ccc(C)cc1)[C@@H](CO)N2	22	-41	/	1	/	/	/	/
C[C@@H]1CN([C@@H](C)CO)C(=O)c2cc(NC(=O)c3ccncc3)ccc2O[C@@H](C)CCCCO[C@H]1CN(C)C(=O)Nc1cccc2ccccc12	44	-80	1	-2	/	/	/	/
C[C@H]1CN([C@@H](C)CO)C(=O)c2cccc(NC(=O)Nc3ccc(C(F)(F)F)cc3)c2O[C@H]1CN(C)Cc1ccc(Oc2ccccc2)cc1	93	2	-4	-1	/	/	/	/
COc1ccc2c3c(n(C)c2c1)[C@@H](CO)N(Cc1ccncc1)CC31CCN(C(=O)C2CC2)CC1	/	19	/	/	/	/	/	/
COCc1cn(CC[C@H]2CC[C@@H](NC(=O)Nc3ccccc3)[C@@H](CO)O2)nn1	4	-34	-1	0	/	/	/	/
C[C@@H]1CCCCO[C@H](CN(C)Cc2ccc(C(F)(F)F)cc2)[C@H](C)CN([C@H](C)CO)C(=O)c2cc(NS(=O)(=O)c3cccs3)ccc2O1	101*	-39	/	-1	99*	117*	25	105*
C[C@@H]1CN([C@@H](C)CO)S(=O)(=O)c2ccc(-c3ccc(F)cc3)cc2O[C@H]1CN(C)C(=O)C1CCCCC1	105*	-66	/	-3	101*	73	52*	47*
CCCC#Cc1ccc2c(c1)O[C@@H](CN(C)S(C)(=O)=O)[C@@H](C)CN([C@@H](C)CO)S2(=O)=O	101*	-1	-2	-1	?	?	32	58*
C[C@@H]1CN([C@H](C)CO)C(=O)c2cc(C#Cc3ccccc3F)cnc2O[C@@H]1CN(C)S(=O)(=O)c1ccccc1F	106*!	-40	0	-2	107*	69	55*	54*
COc1cccc(S(=O)(=O)N(C)C[C@H]2Oc3ncc(C#CC(C)C)cc3C(=O)N([C@@H](C)CO)C[C@@H]2C)c1	114*	-64	-5	0	83	53	-13	3
COc1ccc(NC(=O)N[C@@H]2CC[C@@H](CC(=O)NC3CCC3)O[C@@H]2CO)cc1	3	10	0	1	/	/	/	/
Cc1ccc(S(=O)(=O)N(C)C[C@@H]2OCCCC[C@@H](C)Oc3ccc(NS(=O)(=O)c4ccc(Cl)cc4)cc3C(=O)N([C@@H](C)CO)C[C@@H]2C)cc1	110*	-57	/	0	100*	113*	10	46*
C[C@H]1CN([C@@H](C)CO)C(=O)Cc2cc(NC(=O)Cc3ccccc3)ccc2O[C@@H]1CN(C)Cc1ccc(C(F)(F)F)cc1	120*	-27	0	13	112*	92	-5	98*
CO[C@H]1CN(C)C(=O)c2ccc(NS(=O)(=O)c3ccccc3C)cc2OC[C@@H](C)NC[C@@H]1C	-40	10	0	0	/	/	/	/
C[C@@H]1CN([C@H](C)CO)C(=O)c2cc(NC(=O)c3ccncc3)ccc2O[C@@H](C)CCCCO[C@@H]1CN(C)Cc1ccc(C(F)(F)F)cc1	109*	-4	-1	1	109*	52	8	26*
C[C@@H]1CN([C@H](C)CO)C(=O)Cc2cc(NC(=O)Nc3ccccc3)ccc2O[C@H]1CN(C)CC1CC1	-38	-16	0	0	/	/	/	/
CN1c2ccc(-c3cccc(F)c3)cc2[C@H]2[C@H](CCN2C(=O)C2CC2)[C@@H]1CO	117*	-8	/	10	102*	64	-3	?
C/C=C/c1ccc([C@@H]2[C@@H](CO)N(C(=O)CC3CC3)C23CN(S(C)(=O)=O)C3)cc1	/	13	/	-1	/	/	/	/
COc1ccc(NC(=O)Nc2ccc3c(c2)C(=O)N([C@@H](C)CO)C[C@@H](C)[C@@H](CN(C)Cc2ccccc2)OCCCC[C@H](C)O3)cc1	103*	-23	2	0	106*	10	7	3
C[C@@H]1CN([C@H](C)CO)C(=O)c2cccc(NC(=O)Nc3ccc(C(F)(F)F)cc3)c2O[C@H]1CN(C)Cc1ccc(Oc2ccccc2)cc1	121*	-3	-1	-1	?	91	-4	104*
CCN(CC)CCNc1ncnc2sc3c(c12)CC(C)(C)OC3	/	/	0	/	/	/	/	/
C[C@H](CO)N1C[C@H](C)[C@@H](CN(C)C(=O)CCC(F)(F)F)OCCCC[C@H](C)Oc2ccc(NS(=O)(=O)c3ccc(Cl)cc3)cc2C1=O	77	-2	0	0	/	/	/	/
C[C@@H]1CN([C@@H](C)CO)C(=O)c2cc(NS(=O)(=O)c3cccs3)ccc2O[C@@H]1CN(C)S(=O)(=O)c1ccccc1	31	6	/	-2	/	/	/	/
SMILES	T cruzi growth-1	Pf Dd2 growth	IDH1 R132H inh	KDM4C inh	T cruzi growth-2	T cruzi growth-3	NIH3T3 tox	3T3 cytotox 2
CCC(=O)N1CC[C@@H]2[C@H]1c1cc(-c3ccccc3)ccc1N(C)[C@H]2CO	36	-5	/	2	/	/	/	/
CO[C@@H](CN(C)C(=O)Nc1ccc(Cl)cc1)[C@@H](C)CN(Cc1ccccc1Cl)[C@@H](C)CO	109*	-55	0	0	102*	49	39*	54*
C[C@@H]1CCCCO[C@H](CN(C)Cc2ccc(C(F)(F)F)cc2)[C@@H](C)CN([C@H](C)CO)C(=O)c2cc(NS(=O)(=O)c3ccccc3)ccc2O1	?	-1	5	2	97*	-7	15	50*
Cc1ccc(S(=O)(=O)Nc2ccc3c(c2)C(=O)N([C@H](C)CO)C[C@H](C)[C@@H](CN(C)CC2CCCCC2)OCCCC[C@H](C)O3)cc1	48	-38	/	1	/	/	/	/
N#C[C@@H]1N[C@H](CO)[C@H]1c1ccc(-c2ccccc2F)cc1	102*	35	/	1	53	33	-3	17
COc1ccc(CN(C)C[C@@H]2OCCCC[C@H](C)Oc3ccc(NC(=O)Nc4ccc(C(F)(F)F)cc4)cc3C(=O)N([C@H](C)CO)C[C@@H]2C)cc1	66	-63	-1	/	/	/	/	/
Cc1ccc(S(=O)(=O)Nc2ccc3c(c2)CC(=O)N([C@@H](C)CO)C[C@@H](C)[C@@H](CN(C)Cc2ccc4c(c2)OCO4)O3)cc1	62	25	2	-1	/	/	/	/
